This is a sample that favours compounds with a hit; in the whole collection about 2.9% have one here.
Efflux pump mplx – blocks antifungal efflux pumps in multiplex yeast assay | inhibition, % at 10 µM | 0.44% of 330,000 active | S. cerevisiae Candida pump triplex, Nile Red efflux | AID 485275;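 active means plate passing quality check with inhibition over a set limit, or well fluorescence over plate mean plus 4 SD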;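 further: Nile Red retained in pooled yeast measured as flow cytometry median fluorescence; 0% = buffer negative control and 100% = Enniatin B positive control; higher means more Nile Red kept so more efflux inhibition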
GalR3 antagonist – blocks the human galanin receptor 3; O60755; HEK293 GalR3-CNG cAMP membrane potential fluorescence; galR3 body fused to GalR1 C-terminus; 0.44% of 360,000 active; inhibition, % at 3 µM;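 active means inhibition above the screen-wide average plus 3 SD, cut at about 13% in these data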;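 further: forskolin and galanin both at EC90 stimulate the cells; cAMP rise reported by CNG channel membrane potential dye signal; 0% = forskolin plus galanin with DMSO and 100% = forskolin alone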
Target sequence (O60755 1-299 limits assumed): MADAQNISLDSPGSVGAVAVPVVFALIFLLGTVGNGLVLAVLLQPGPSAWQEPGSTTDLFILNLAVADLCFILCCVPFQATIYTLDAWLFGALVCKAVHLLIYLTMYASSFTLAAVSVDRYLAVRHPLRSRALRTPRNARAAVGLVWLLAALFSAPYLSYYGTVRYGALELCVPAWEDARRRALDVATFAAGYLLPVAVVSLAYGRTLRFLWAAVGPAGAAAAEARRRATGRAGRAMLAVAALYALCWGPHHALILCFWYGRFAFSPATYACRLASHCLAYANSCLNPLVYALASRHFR
MC4R barr agon – agonists of human melanocortin 4 receptor (MC4R) beta-arrestin | U2OS MC4R beta-arrestin complementation, luminescence; percent of melanotan II response, DMSO zero | activation, % at 8.9 µM | AID 540308 | P32245 | 0.98% of 360,000 active;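 active means activation above a per-plate cutoff, the mean activation of sample wells on that plate plus 3 SD, cut at about 8% in these data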
Target sequence (P32245 whole entry, looked up): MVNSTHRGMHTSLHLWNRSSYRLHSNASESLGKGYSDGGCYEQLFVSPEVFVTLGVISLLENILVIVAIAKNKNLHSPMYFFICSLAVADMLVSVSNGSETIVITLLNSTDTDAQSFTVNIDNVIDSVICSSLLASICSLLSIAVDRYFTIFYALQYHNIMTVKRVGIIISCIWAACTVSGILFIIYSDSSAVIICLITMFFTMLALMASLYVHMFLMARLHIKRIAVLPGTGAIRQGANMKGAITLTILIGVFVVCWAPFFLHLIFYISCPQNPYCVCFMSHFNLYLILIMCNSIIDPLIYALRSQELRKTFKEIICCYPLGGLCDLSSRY
Calb FLC – C. albicans growth modulation with fluconazole | C. albicans CaCi-2 (fluconazole-resistant clinical isolate) + fluconazole, Alamar Blue growth, 48 h | 0.57% of 300,000 active | growth inhibition, % (concentration not given with the values);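 active means growth inhibition above about 58% in most replicates, limit read from the data, passing the limit was not always enough; inconclusive means exactly half the replicates above a set limit; inactive means most replicates below a set limit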;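 further: all wells also contain fluconazole at 8 µg/ml as a sub-toxic cotreatment; 0% = median of DMSO wells and 100% = median of geldanamycin control wells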
MC4R antag cAMP – blocks human MC4R cAMP signaling. P32245. MC4R-expressing cells, MTII-stimulated cAMP, LANCE TR-FRET. inhibition, % at 6.5 µM. 0.48% of 360,000 active. AID 540295;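 active means inhibition above its plate's cutoff, the mean of tested wells on that plate plus 3 SD, cut at about 29% in these data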;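 further: 0% = Melanotan II alone and 100% = Melanotan II plus saturating MCL0020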
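Assay system: U2OS cells stably expressing human melanocortin 4 receptor (MC4R) / Dosing: 6.5 µM / Timing: compound 30 min, challenge 1 h, detection 1 h / Measured by: Eu-cAMP/anti-cAMP TR-FRET, emission 671 nm / Replicates: singlicate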
H9c2 TAG inh – triacylglycerol accumulation inhibition | H9c2 cells, Nile Red lipid (TAG) fluorescence; cells loaded with 200 µM oleic acid | inhibition, % at 12.5 µM | 0.66% of 230,000 active;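 active means pattern-corrected inhibition of lipid staining of at least 50% with the nuclear-stain viability signal not falling by more than 50%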;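 further: 0% = DMSO wells and 100% = triacsin C control wells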
GalR3 conf – GalR3 (human) antagonism, confirmation. AID 652245. HEK293 GalR3 CNG cAMP biosensor, membrane potential fluorescence; galR3 fused to GalR1 carboxy tail; challenged with forskolin and galanin at EC90. shares compounds with GalR3 antagonist. inhibition, % at 3 µM. 59% of 1,600 active;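 active means inhibition above the primary screen's cutoff, the mean inhibition of all screened compounds plus 3 SD, cut at about 13% in these data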;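 further: 0% = forskolin plus galanin and 100% = forskolin alone with DMSO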
CNG parental – parental cell agonism counter-screen for GalR3 antagonists. shares compounds with GalR3 antagonist. activation, % at 3 µM. AID 652268. HEK293-CNG parental cells, cAMP membrane potential fluorescence; normalised: DMSO wells 0%, forskolin wells 100%. 10% of 1,600 active; in the data active means activation above about 1.3%
* marks the source's active call; other numbers are inactive results; ? = inconclusive; / = no result shown.

SMILES	Efflux pump mplx	GalR3 antagonist	MC4R barr agon	Calb FLC	MC4R antag cAMP	H9c2 TAG inh	GalR3 conf	CNG parental
Cc1cccc(Cl)c1NC(=O)N1CCCN(c2nc3ccc(Cl)cc3s2)CC1	-0.1	82.4*	-1.4	-1.2	4.1	0.4	102.7*	-0.5
O=C(N/N=C(\c1ccccc1)c1cccnc1)c1ccc(O)cc1	-0.1	3.7	0.3	-1.5	-2.3	8.2	/	/
CCCCCc1c(-c2ccc(Br)cc2)ncn1CCc1ccccc1OC	/	-6.5	/	/	/	/	/	/
Cn1c(=O)c2cc(NC(=O)Cc3cccnc3)ccc2n1-c1ccc2ccccc2c1	/	-1.7	-2.2	/	0.7	6.7	/	/
COc1ccc(-c2ccc(C#N)c(SCC(=O)Nc3sc4c(c3C#N)CCC4)n2)cc1OC	0.2	-0.7	-0.3	0.6	8.8	19.2	/	/
CCNC(=S)NNC(=O)c1c(Cl)c(C)nn1C	-0.1	-3.8	-2.2	-3.8	13.5	/	/	/
COc1ccc(CCNc2ncnc3sccc23)cc1OC	-0.1	73.0*	-1.9	2.0	2.3	-26.0	129.1*	-0.2
Cc1ccc(S(=O)(=O)N2CCOCC2)cc1NC(=O)c1cccc(S(=O)(=O)N2CCCC2)c1	0.1	/	-1.2	-0.8	12.3	-8.4	3.2	0.1
O=S1(=O)N[C@H](Cc2ccccc2)COc2cc(F)ccc21	/	-5.9	/	/	/	/	/	/
Cc1cc(C)c(OCC(=O)Nc2cccc(NC(=O)c3ccco3)c2)c(Br)c1	-0.2	-1.7	-1.1	-17.6	-1.8	/	/	/
COc1ccc(C[C@@H]2CN3C(=NC[C@@H]3Cc3ccc(O)cc3)N2C[C@H](C)NC(=O)CCC2CCCCC2)cc1	0.1	/	-1.1	-9.0	5.5	44.5	/	/
COc1cccc(Cn2c(C(C)n3c(C)nc4ccccc43)nc3ccccc32)c1 (stereo not given)	/	-6.2	/	/	/	/	/	/
Nc1[nH]c(C(=O)c2ccc(Br)cc2)c(-c2ccncc2)c1C(=O)c1ccccc1	/	-8.2	/	/	/	/	/	/
O=C(c1ccc([N+](=O)[O-])s1)N1CCN(c2ccccc2)CC1	-0.1	50.1*	-0.4	-8.8	7.2	/	-5.2	-0.3
CCc1ccc(OCC(=O)Nc2ccc(-c3cc4ccccc4oc3=O)c(OC)c2)cc1	-0.1	26.0*	-2.4	2.3	-19.2	/	66.3*	0.4
CN(C)CCN1CCN(C2CN(Cc3cn(Cc4ccccc4)nn3)S(=O)(=O)C2)CC1 (stereo not given)	/	2.6	/	/	/	/	/	/
Cc1ccc([C@H]2C[C@@H](O)[C@H](n3cc(-c4ccc(F)cc4)nn3)CN2C(=O)c2cccs2)cc1	/	-6.9	-2.0	/	4.0	1.7	/	/
Cc1ccc(C2(c3ccccc3)NC(=O)N(CC(=O)NC3CCCCC3)C2=O)cc1C (stereo not given)	/	-3.4	1.2	/	4.6	10.6	/	/
CCNC(=O)C1(C)CCCN(Cc2ccc(Oc3ccccc3)cc2)C1 (stereo not given)	/	-6.3	2.5	/	4.3	-3.7	/	/
N#CC(C#N)c1ccnc2ccccc12	/	4.0	-1.6	/	-4.5	10.0	/	/
CC(C)(C)OC(=O)N[C@H]1C=C[C@@H](CC(=O)OCC(F)(F)F)C1	/	-0.8	/	/	/	/	/	/
O=C(COC(=O)c1cc([N+](=O)[O-])ccc1N1CCOCC1)Nc1ccc(Cl)cc1	0.0	-2.2	-1.6	3.0	-0.9	-25.1	/	/
Cc1c(C(C)C)c(=O)n(-c2ccc(S(=O)(=O)NCc3ccccc3)cc2)n1C	0.1	90.6*	-0.4	11.1	-3.0	-2.9	101.6*	-0.5
COc1cc(C(=O)N2CCC2(C)C(=O)NC(C)C)cc(OC)c1OC (stereo not given)	/	-5.3	-0.9	/	14.8	0.8	/	/
O=C(N/N=C(\c1ccccc1)c1cccnc1)c1cccc(F)c1	-0.2	42.3*	-3.0	-4.7	4.0	28.3	38.0*	0.4
SMILES	Efflux pump mplx	GalR3 antagonist	MC4R barr agon	Calb FLC	MC4R antag cAMP	H9c2 TAG inh	GalR3 conf	CNG parental
C1=C(CCNc2ncnc3c2[nH]c2ccccc23)CCCC1	0.0	84.1*	-1.1	/	8.8	/	98.2*	1.4*
Cn1c2ccccc2c2cnn(CC(=O)O)c(=O)c21	0.0	/	-1.3	10.7	-0.7	2.3	0.6	0.9
N#Cc1ccc(Oc2cccc3cccnc23)c([N+](=O)[O-])c1	-0.1	-3.9	0.1	2.0	-0.8	/	/	/
CCOCCCNS(=O)(=O)c1ccc(NC(=O)c2ccccc2)cc1	-0.1	64.6*	0.4	-10.8	4.3	/	4.0	0.0
O=S(=O)(NCc1ccc(Cl)cc1)c1ccc(Br)cc1C1CC[C@@H](O)C1 (stereo not given in full)	/	4.2	/	/	/	/	/	/
CS(=O)(=O)N1CCN(c2ccccc2NC(=O)c2ccc(Cl)cc2)CC1	0.0	/	0.0	29.1	-1.3	-2.4	11.8	0.1
COC(=O)c1c(NC(=O)c2ccco2)sc(C(=O)N2CCCC2)c1C	0.0	-0.9	0.3	26.9	14.1	/	/	/
Cc1ccccc1-c1ccc2c(c1)[C@@H]1C[C@H]3[C@@H](CN1CC2)[C@H](C)OC(C1CCCCC1)N3C (stereo not given in full)	/	-5.6	/	/	/	/	/	/
O=C(Cc1ccc(Nc2nc3ccc(Br)cc3[nH]2)cc1)NCCc1cccs1	-0.2	15.3*	-1.2	-22.9	10.6	-21.3	27.0*	-0.9
COC(=O)/C=C1\OC(C2CC2)c2ccccc21 (stereo not given)	/	-6.2	/	/	/	/	/	/
Cn1ncc([N+](=O)[O-])c1C(=O)Nc1ccccc1C#N	/	-6.5	-0.2	/	5.0	8.0	/	/
C[n+]1c2n(c3ccccc31)N=C(c1cc(C(C)(C)C)c(O)c(C(C)(C)C)c1)CS2	0.3	19.3*	-1.6	8.6	-6.3	28.7	29.7*	17.2*
O=C(C(=O)c1cc(Br)ccc1O)c1cc(Br)ccc1O	/	87.0*	-0.7	/	12.7	-0.4	43.7*	0.8
COc1ccccc1CNc1ncnc2sccc12	-0.1	76.5*	1.4	0.5	-10.4	/	103.6*	0.6
CCOC(=O)C1=C(C(=O)OCC)C2N(Cc3ccc(C#N)cc3)c3ccccc3[C@@]23C[C@@H](C(=O)OC)N(S(=O)(=O)c2ccccc2C)C3=N1 (stereo not given in full)	/	1.6	/	/	/	/	/	/
Cc1ccc(N(C(=O)CCC(=O)Nc2cc(C)on2)C(C(=O)NC2CCCC2)c2ccncc2)cc1 (stereo not given)	0.0	5.6	-0.5	2.0	13.5	7.3	/	/
CCNC(=O)NC(=O)C(C)OC(=O)[C@H](C)NS(=O)(=O)c1c(C)c(C)cc(C)c1C (stereo not given in full)	0.1	39.4*	-1.4	3.5	1.8	0.8	-2.3	0.1
Cc1nc(SCc2nc3ccccc3[nH]2)c2oc3ccc(Br)cc3c2n1	-0.1	13.5*	-1.5	/	3.1	5.5	28.2*	0.8

From PubChem
